# From ChEMBL document CHEMBL1275524, “Activities of antifungal agents against yeasts and filamentous fungi: assessment according to the methodology of the European Committee on Antimicrobial Susceptibility Testing” (2008)
# Key:
# Candida albicans [1] = experiment: Antifungal activity against Candida albicans; assay type: functional
# Procedure, shortened: (§1)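 Broth microdilution in flat-bottom plates in RPMI 1640 with 2% glucose; inoculum 0.5 × 105 to 2.5 × 10^5 CFU/ml. MICs were read spectrophotometrically at 24 h. AMB endpoint: ≥90% growth reduction vs drug-free control well. Azole and CPF endpoint: 50% reduction in optical density. MFC was taken as the lowest concentration giving 99% killing.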
# Nakaseomyces glabratus [2] = experiment: Antifungal activity against Candida glabrata; assay type: functional; procedure, shortened: as §1
# Candida parapsilosis [3] = experiment: Antifungal activity against Candida parapsilosis; assay type: functional; settings: Lodderomyces parapsilosis; procedure, shortened: as §1
# Pichia kudriavzevii [4] = experiment: Antifungal activity against Candida krusei; assay type: functional
# Procedure, shortened: (§2)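 EUCAST broth microdilution for yeasts in flat-bottom plates, RPMI 1640 with 2% glucose, inoculum 0.5 × 105 to 2.5 × 10^5 CFU/ml. […] MFC is the lowest concentration giving 99% killing.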
# Clavispora lusitaniae [5] = experiment: Antifungal activity against Candida lusitaniae; assay type: functional; procedure, shortened: as §1
# Candida tropicalis [6] = experiment: Antifungal activity against Candida tropicalis; assay type: functional; procedure, shortened: as §1
# [7] = test system: Meyerozyma guilliermondii; experiment: Antifungal activity against Candida guilliermondii; assay type: functional; procedure, shortened: as §1
# Saccharomyces cerevisiae [8] = experiment: Antifungal activity against Saccharomyces cerevisiae; assay type: functional
# Procedure, shortened: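 Broth microdilution following EUCAST for fermentative yeasts, in flat-bottom plates with RPMI 1640 plus 2% glucose. Inoculum was 0.5 × 10^5 to 2.5 × 10^5 CFU/ml. End points were read spectrophotometrically at 24 h: ≥90% growth reduction versus a drug-free control for amphotericin B, and 50% OD reduction for azoles and caspofungin. MFC was the lowest concentration giving 99% killing.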
# [9] = Antifungal activity against Cryptococcus neoformans var. neoformans; assay type: functional; settings: Cryptococcus deneoformans
# Procedure, shortened: (§3)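 EUCAST yeast microdilution, modified for nonfermentative yeasts: plates were sealed and agitated at 350 rpm and 30°C for 48 h.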
# Cryptococcus gattii [10] = experiment: Antifungal activity against Cryptococcus neoformans var. gattii; assay type: functional, Cryptococcus bacillisporus; procedure, shortened: as §3
# Trichosporon inkin [11] = experiment: Antifungal activity against Trichosporon inkin; assay type: functional
# Procedure, shortened: (§4)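 Nonfermentative yeasts were tested by the EUCAST microdilution recommendations with one change: plates were sealed and agitated at 350 rpm and 30°C for 48 h.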
# Trichosporon asahii [12] = experiment: Antifungal activity against Trichosporon asahii; assay type: functional; procedure, shortened: as §4
# Geotrichum candidum [13] = experiment: Antifungal activity against Geotrichum candidum; assay type: functional
# Aspergillus fumigatus [14] = experiment: Antifungal activity against Aspergillus fumigatus; assay type: functional
# Aspergillus terreus [15] = experiment: Antifungal activity against Aspergillus terreus; assay type: functional
# Aspergillus flavus [16] = experiment: Antifungal activity against Aspergillus flavus; assay type: functional
# Aspergillus niger [17] = experiment: Antifungal activity against Aspergillus niger; assay type: functional
# Rhizomucor [18] = experiment: Antifungal activity against Rhizomucor species; assay type: functional
# Lichtheimia corymbifera [19] = experiment: Antifungal activity against Absidia corymbifera; assay type: functional
# Absidia [20] = experiment: Antifungal activity against Absidia species; assay type: functional
# [21] = Antifungal activity against Rhizopus microsporus var. oligosporus; assay type: functional
# Procedure, shortened: (§5)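 Broth microdilution following the EUCAST reference procedure for spore-forming moulds, in flat-bottom plates with RPMI 1640 plus 2% glucose. Inoculum was 2 × 10^5 to 5 × 10^5 CFU/ml. MICs were read visually at 24 and 48 h as 100% growth reduction versus a drug-free control for polyenes and azoles. MEC was used for caspofungin. Tests were run in duplicate and repeated twice.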
# Rhizopus arrhizus [22] = experiment: Antifungal activity against Rhizopus oryzae; assay type: functional; procedure, shortened: as §5
# Rhizopus [23] = experiment: Antifungal activity against Rhizopus species; assay type: functional; procedure, shortened: as §5
# Mucor hiemalis [24] = experiment: Antifungal activity against Mucor hiemalis; assay type: functional
# Mucor [25] = experiment: Antifungal activity against Mucor species; assay type: functional
# Cunninghamella [26] = experiment: Antifungal activity against Cunninghamella species; assay type: functional
# Lomentospora prolificans = experiment: Antifungal activity against Scedosporium prolificans; assay type: functional; procedure, shortened: as §5
# Scedosporium apiospermum [27] = experiment: Antifungal activity against Scedosporium apiospermum; assay type: functional; procedure, shortened: as §5
# Talaromyces marneffei [28] = experiment: Antifungal activity against Penicillium marneffei; assay type: functional
# Penicillium sp. [29] = experiment: Antifungal activity against Penicillium species; assay type: functional
# Fusarium solani [30] = experiment: Antifungal activity against Fusarium solani; assay type: functional
# Fusarium oxysporum [31] = experiment: Antifungal activity against Fusarium oxysporum; assay type: functional
# Sporothrix schenckii [32] = experiment: Antifungal activity against Sporothrix schenckii; assay type: functional; procedure, shortened: as §5
# Curvularia lunata [33] = experiment: Antifungal activity against Curvularia lunata; assay type: functional
# Curvularia australiensis [34] = experiment: Antifungal activity against Bipolaris australiensis; assay type: functional
# Procedure, shortened: (§6)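 Dematiaceous fungi were tested by the EUCAST spore-forming mold reference procedure: flat-bottom microdilution plates, RPMI 1640 plus 2% glucose, inoculum 2 × 105 to 5 × 10^5 CFU/ml. Endpoints were read visually at 24 and 48 h. Polyenes and azoles: 100% growth reduction vs drug-free control. CPF: minimum effective concentration. Run in duplicate and repeated twice.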
# [35] = Antifungal activity against Rhinocladiella aquaspersa; assay type: functional; procedure, shortened: as §6
# Candida albicans [36] = experiment: Antifungal activity against Candida albicans by EUCAST method; assay type: functional; procedure, shortened: as §1
# Nakaseomyces glabratus [37] = experiment: Antifungal activity against Candida glabrata by EUCAST method; assay type: functional; procedure, shortened: as §1
# Candida parapsilosis [38] = experiment: Antifungal activity against Candida parapsilosis by EUCAST method; assay type: functional; settings: Lodderomyces parapsilosis; procedure, shortened: as §1
# Pichia kudriavzevii [39] = experiment: Antifungal activity against Candida krusei by EUCAST method; assay type: functional; procedure, shortened: as §1
# Clavispora lusitaniae [40] = experiment: Antifungal activity against Candida lusitaniae by EUCAST method; assay type: functional; procedure, shortened: as §1
# Candida tropicalis [41] = experiment: Antifungal activity against Candida tropicalis by EUCAST method; assay type: functional; procedure, shortened: as §1
# [42] = test system: Meyerozyma guilliermondii; experiment: Antifungal activity against Candida guilliermondii by EUCAST method; assay type: functional; procedure, shortened: as §1
# Saccharomyces cerevisiae [43] = experiment: Antifungal activity against Saccharomyces cerevisiae by EUCAST method; assay type: functional; procedure, shortened: as §2
# [44] = Antifungal activity against Cryptococcus neoformans var. neoformans by EUCAST method; assay type: functional; settings: Cryptococcus deneoformans; procedure, shortened: as §3
# Cryptococcus gattii [45] = experiment: Antifungal activity against Cryptococcus neoformans var. gattii by EUCAST method; assay type: functional, Cryptococcus bacillisporus; procedure, shortened: as §3
# Trichosporon inkin [46] = experiment: Antifungal activity against Trichosporon inkin by EUCAST method; assay type: functional; procedure, shortened: as §4
# Trichosporon asahii [47] = experiment: Antifungal activity against Trichosporon asahii by EUCAST method; assay type: functional; procedure, shortened: as §4
# Geotrichum candidum [48] = experiment: Antifungal activity against Geotrichum candidum by EUCAST method; assay type: functional
# Aspergillus fumigatus [49] = experiment: Antifungal activity against Aspergillus fumigatus by EUCAST method; assay type: functional
# Aspergillus terreus [50] = experiment: Antifungal activity against Aspergillus terreus by EUCAST method; assay type: functional
# Aspergillus flavus [51] = experiment: Antifungal activity against Aspergillus flavus by EUCAST method; assay type: functional
# Aspergillus niger [52] = experiment: Antifungal activity against Aspergillus niger by EUCAST method; assay type: functional
# Rhizomucor [53] = experiment: Antifungal activity against Rhizomucor species by EUCAST method; assay type: functional; procedure, shortened: as §5
# Lichtheimia corymbifera [54] = experiment: Antifungal activity against Absidia corymbifera by EUCAST method; assay type: functional
# Absidia [55] = experiment: Antifungal activity against Absidia species by EUCAST method; assay type: functional
# [56] = Antifungal activity against Rhizopus microsporus var. oligosporus by EUCAST method; assay type: functional; procedure, shortened: as §5
# Rhizopus arrhizus [57] = experiment: Antifungal activity against Rhizopus oryzae by EUCAST method; assay type: functional; procedure, shortened: as §5
# Rhizopus [58] = experiment: Antifungal activity against Rhizopus species by EUCAST method; assay type: functional; procedure, shortened: as §5
# Mucor hiemalis [59] = experiment: Antifungal activity against Mucor hiemalis by EUCAST method; assay type: functional
# Mucor [60] = experiment: Antifungal activity against Mucor species by EUCAST method; assay type: functional
# Cunninghamella [61] = experiment: Antifungal activity against Cunninghamella species by EUCAST method; assay type: functional
# Scedosporium apiospermum [62] = experiment: Antifungal activity against Scedosporium apiospermum by EUCAST method; assay type: functional; procedure, shortened: as §5
# Talaromyces marneffei [63] = experiment: Antifungal activity against Penicillium marneffei by EUCAST method; assay type: functional
# Penicillium sp. [64] = experiment: Antifungal activity against Penicillium species by EUCAST method; assay type: functional
# Fusarium solani [65] = experiment: Antifungal activity against Fusarium solani by EUCAST method; assay type: functional
# Fusarium oxysporum [66] = experiment: Antifungal activity against Fusarium oxysporum by EUCAST method; assay type: functional
# Sporothrix schenckii [67] = experiment: Antifungal activity against Sporothrix schenckii by EUCAST method; assay type: functional; procedure, shortened: as §5
# Curvularia lunata [68] = experiment: Antifungal activity against Curvularia lunata by EUCAST method; assay type: functional; procedure, shortened: as §6
# Curvularia australiensis [69] = experiment: Antifungal activity against Bipolaris australiensis by EUCAST method; assay type: functional; procedure, shortened: as §6
# [70] = Antifungal activity against Rhinocladiella aquaspersa by EUCAST method; assay type: functional; procedure, shortened: as §6
smiles,measurement,setting,value
C[C@@H]1[C@H](O)[C@@H](C)/C=C/C=C/C=C/C=C/C=C/C=C/C=C/[C@H](O[C@@H]2O[C@H](C)[C@@H](O)[C@H](N)[C@@H]2O)C[C@@H]2O[C@](O)(C[C@@H](O)C[C@@H](O)[C@H](O)CC[C@@H](O)C[C@@H](O)CC(=O)O[C@H]1C)C[C@H](O)[C@H]2C(=O)O [AMPHOTERICIN B],MFC,Candida albicans [1],2 µg/mL
same,MFC,Nakaseomyces glabratus [2],0.5 µg/mL
same,MFC,Candida parapsilosis [3],4 µg/mL
same,MFC,Pichia kudriavzevii [4],0.5 µg/mL
same,MFC,Clavispora lusitaniae [5],4 µg/mL
same,MFC,Candida tropicalis [6],0.5 µg/mL
same,MFC,[7],2 µg/mL
same,MFC,Saccharomyces cerevisiae [8],> 4 µg/mL
same,MFC,[9],1 µg/mL
same,MFC,Cryptococcus gattii [10],1 µg/mL
same,MFC,Trichosporon inkin [11],1 µg/mL
same,MFC,Trichosporon asahii [12],4 µg/mL
same,MFC,Geotrichum candidum [13],> 4 µg/mL
same,MFC,Aspergillus fumigatus [14],0.5 µg/mL
same,MFC,Aspergillus terreus [15],> 4 µg/mL
same,MFC,Aspergillus flavus [16],> 4 µg/mL
same,MFC,Aspergillus niger [17],> 4 µg/mL
same,MFC,Rhizomucor [18],1 µg/mL
same,MFC,Lichtheimia corymbifera [19],1 µg/mL
same,MFC,Absidia [20],1 µg/mL
same,MFC,[21],4 µg/mL
same,MFC,Rhizopus arrhizus [22],4 µg/mL
same,MFC,Rhizopus [23],2 µg/mL
same,MFC,Mucor hiemalis [24],1 µg/mL
same,MFC,Mucor [25],1 µg/mL
same,MFC,Cunninghamella [26],> 8 µg/mL
same,MFC,Lomentospora prolificans,> 8 µg/mL
same,MFC,Scedosporium apiospermum [27],> 8 µg/mL
same,MFC,Talaromyces marneffei [28],> 4 µg/mL
same,MFC,Penicillium sp. [29],> 4 µg/mL
same,MFC,Fusarium solani [30],> 8 µg/mL
same,MFC,Fusarium oxysporum [31],1 µg/mL
same,MFC,Sporothrix schenckii [32],> 8 µg/mL
same,MFC,Curvularia lunata [33],1 µg/mL
same,MFC,Curvularia australiensis [34],1 µg/mL
same,MFC,[35],1 µg/mL
same,MIC,Candida albicans [36],0.12 µg/mL
same,MIC,Nakaseomyces glabratus [37],0.41 µg/mL
same,MIC,Candida parapsilosis [38],0.3 µg/mL
same,MIC,Pichia kudriavzevii [39],0.51 µg/mL
same,MIC,Clavispora lusitaniae [40],1.16 µg/mL
same,MIC,Candida tropicalis [41],0.38 µg/mL
same,MIC,[42],1 µg/mL
same,MIC,Saccharomyces cerevisiae [43],0.66 µg/mL
same,MIC,[44],0.75 µg/mL
same,MIC,Cryptococcus gattii [45],0.66 µg/mL
same,MIC,Trichosporon inkin [46],0.5 µg/mL
same,MIC,Trichosporon asahii [47],1.5 µg/mL
same,MIC,Geotrichum candidum [48],1.5 µg/mL
same,MIC,Aspergillus fumigatus [49],0.69 µg/mL
same,MIC,Aspergillus terreus [50],2.82 µg/mL
same,MIC,Aspergillus flavus [51],1.51 µg/mL
same,MIC,Aspergillus niger [52],1 µg/mL
same,MIC,Rhizomucor [53],0.58 µg/mL
same,MIC,Lichtheimia corymbifera [54],1 µg/mL
same,MIC,Absidia [55],0.8 µg/mL
same,MIC,[56],1 µg/mL
same,MIC,Rhizopus arrhizus [57],3 µg/mL
same,MIC,Rhizopus [58],2.08 µg/mL
same,MIC,Mucor hiemalis [59],0.86 µg/mL
same,MIC,Mucor [60],0.73 µg/mL
same,MIC,Cunninghamella [61],2.25 µg/mL
same,MIC,Scedosporium apiospermum [62],2.66 µg/mL
same,MIC,Talaromyces marneffei [63],1.5 µg/mL
same,MIC,Penicillium sp. [64],0.75 µg/mL
same,MIC,Fusarium solani [65],1 µg/mL
same,MIC,Fusarium oxysporum [66],2.5 µg/mL
same,MIC,Sporothrix schenckii [67],2.5 µg/mL
same,MIC,Curvularia lunata [68],0.75 µg/mL
same,MIC,Curvularia australiensis [69],1 µg/mL
same,MIC,[70],1 µg/mL
